The source made the active and inactive calls. The rule behind the calls is not given here.
Tests used:
A2780 = experiment: Cytotoxicity against human A2780 cells after 96 hrs by MTT assay; assay type: functional, cell-based; conditions: A2780, 96 h
Procedure, shortened: (§1)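 Tested on a human tumour panel of A2780 (ovary), HCT-8 (colon), Bel-7402 (hepatoma), BGC-823 (stomach) and A549 (lung) lines. Camptothecin was the positive control.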

HCT-8 = experiment: Cytotoxicity against human HCT8 cells after 96 hrs by MTT assay; assay type: functional, cell-based; conditions: HCT-8, 96 h; procedure, shortened: as §1
Bel-7402 = experiment: Cytotoxicity against human Bel7402 cells after 96 hrs by MTT assay; assay type: functional, cell-based; conditions: Bel-7402, 96 h; procedure, shortened: as §1
[1] = Cytotoxicity against human […] cells after 96 hrs by MTT assay; assay type: functional, cell-based; procedure, shortened: as §1
A549 = experiment: Cytotoxicity against human A549 cells after 96 hrs by MTT assay; assay type: functional, cell-based; conditions: A549, 96 h; procedure, shortened: as §1
[2] = tested on: Peritoneal macrophage cell; experiment: (§2) Antiinflammatory activity in C57BL6J mouse peritoneal macrophages assessed as inhibition of LPS-stimulated TNFalpha secretion at 10 uM after 24 hrs by MTT assay; assay type: functional, cell-based
[3] = as §2; assay type: functional, cell-based; conditions: Peritoneal macrophage cell
[4] = biological target: T1, Tyrosine-protein phosphatase non-receptor type 1 (Homo sapiens, UniProt P18031); experiment: Inhibition of GST-tagged human recombinant PTP1B assessed as dephosphorylation of para-nitrophenyl phosphate after 10 mins by spectrophotometric analysis
T1 sequence (P18031 whole entry): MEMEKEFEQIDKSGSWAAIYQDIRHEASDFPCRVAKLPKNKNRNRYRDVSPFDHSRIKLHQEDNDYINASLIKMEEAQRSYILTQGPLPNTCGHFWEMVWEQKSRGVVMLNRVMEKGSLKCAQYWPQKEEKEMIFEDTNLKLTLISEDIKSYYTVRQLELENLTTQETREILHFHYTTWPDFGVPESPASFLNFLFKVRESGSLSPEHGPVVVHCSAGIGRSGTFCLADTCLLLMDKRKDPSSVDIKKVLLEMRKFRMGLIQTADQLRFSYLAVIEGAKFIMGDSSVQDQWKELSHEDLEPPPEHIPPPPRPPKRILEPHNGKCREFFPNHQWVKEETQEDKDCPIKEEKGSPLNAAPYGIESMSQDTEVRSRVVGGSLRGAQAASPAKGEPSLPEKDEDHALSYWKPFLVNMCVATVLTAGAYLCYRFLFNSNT

Structure (SMILES)	IC50 (A2780) [µM]	IC50 (HCT-8) [µM]	IC50 (Bel-7402) [µM]	IC50 [1] [µM]	IC50 (A549) [µM]	Activity [2]	IC50 [3] [µM]	IC50 [4] [µM]
CC(=O)[C@H]1[C@H](O)C[C@@]2(C)[C@@H]3CC=C4[C@@H](C=C(O[C@@H]5O[C@H](CO)[C@@H](O)[C@H](O)[C@H]5O)C(=O)C4(C)C)[C@]3(C)C(=O)C[C@]12C [KHEKADAENGOSIDE K]	> 10	> 10	> 10	> 10	> 10	inactive	–	–
CC1(C)C(=O)C(O[C@@H]2O[C@H](CO)[C@@H](O)[C@H](O)[C@H]2O)=C[C@@H]2C1=CC[C@@H]1[C@@]2(C)C(=O)C[C@]2(C)[C@@H]([C@@](C)(O)C(=O)C[C@@H](O)C(C)(C)O)[C@H](O)C[C@@]12C	> 10	> 10	> 10	> 10	> 10	inactive	–	–
CC1(C)C(=O)C(O[C@@H]2O[C@H](CO)[C@@H](O)[C@H](O)[C@H]2O)=C[C@@H]2C1=CC[C@@H]1[C@@]2(C)C(=O)C[C@]2(C)[C@@H]([C@@]3(C)OC=CC3=O)[C@H](O)C[C@@]12C	> 10	> 10	> 10	> 10	> 10	inactive	–	–
CC(=O)OC(C)(C)/C=C/C(=O)[C@](C)(O)[C@H]1[C@H](O)C[C@@]2(C)[C@@H]3CC=C4[C@@H](C=C(O[C@@H]5O[C@H](CO)[C@@H](O)[C@H](O)[C@H]5O)C(=O)C4(C)C)[C@]3(C)C(=O)C[C@]12C	> 10	> 10	> 10	4.98	3.2	inactive	–	–
C[C@H]1[C@H]2[C@@H](C[C@@]3(C)[C@@H]4CC=C5[C@@H](C=C(O[C@@H]6O[C@H](CO)[C@@H](O)[C@H](O)[C@H]6O)C(=O)C5(C)C)[C@]4(C)C(=O)C[C@]23C)O[C@@]2(O)CC(C)(C)O[C@@]12O	> 10	> 10	> 10	> 10	> 10	inactive	–	–
CO[C@@H](CC(=O)[C@](C)(O)[C@H]1[C@H](O)C[C@@]2(C)[C@@H]3CC=C4[C@@H](C=C(O)C(=O)C4(C)C)[C@]3(C)C(=O)C[C@]12C)C(C)(C)O	> 10	> 10	> 10	> 10	> 10	–	> 10	–
CC1(C)C(=O)C(O[C@@H]2O[C@H](CO)[C@@H](O)[C@H](O)[C@H]2O)=C[C@@H]2C1=CC[C@@H]1[C@@]2(C)C(=O)C[C@]2(C)[C@@H]([C@@](C)(O)C(=O)C[C@H]3NC(=O)OC3(C)C)[C@H](O)C[C@@]12C	> 10	> 10	> 10	> 10	> 10	inactive	–	4.26
CC1(C)C(=O)C(O)=C[C@@H]2C1=CC[C@@H]1[C@@]2(C)C(=O)C[C@]2(C)[C@@H]([C@@](C)(O)C(=O)C[C@@H](O)C(C)(C)O)[C@H](O)C[C@@]12C	> 10	> 10	> 10	> 10	> 10	inactive	–	–
CC1(C)C(=O)C(O[C@@H]2O[C@H](CO)[C@@H](O)[C@H](O)[C@H]2O)=C[C@@H]2C1=CC[C@@H]1[C@@]2(C)C(=O)C[C@]2(C)[C@@H]([C@@](C)(O)C(=O)C[C@H](O)C(C)(C)O)[C@H](O)C[C@@]12C	> 10	> 10	> 10	> 10	> 10	inactive	–	–
CC1(C)C[C@]2(O)O[C@@H]3C[C@@]4(C)[C@@H]5CC=C6[C@@H](C=C(O[C@@H]7O[C@H](CO)[C@@H](O)[C@H](O)[C@H]7O)C(=O)C6(C)C)[C@]5(C)C(=O)C[C@]4(C)[C@H]3[C@@](C)(O)[C@]2(O)O1	> 10	> 10	> 10	> 10	> 10	inactive	–	8.63
CC(=O)C1=CC[C@@]2(C)[C@@H]3CC=C4[C@@H](C=C(O[C@@H]5O[C@H](CO)[C@@H](O)[C@H](O)[C@H]5O)C(=O)C4(C)C)[C@]3(C)C(=O)C[C@]12C	> 10	> 10	> 10	> 10	> 10	inactive	–	–
CO[C@@H](CC(=O)[C@](C)(O)[C@H]1[C@H](O)C[C@@]2(C)[C@@H]3CC=C4[C@@H](C=C(O[C@@H]5O[C@H](CO)[C@@H](O)[C@H](O)[C@H]5O)C(=O)C4(C)C)[C@]3(C)C(=O)C[C@]12C)C(C)(C)O	> 10	> 10	> 10	> 10	> 10	inactive	–	–
CC[C@@]1(O)C(=O)OCc2c1cc1n(c2=O)Cc2cc3ccccc3nc2-1 [CAMPTOTHECIN]	0.26	0.26	0.26	0.26	0.26	–	–	–
CC1(C)C(=O)C(O[C@@H]2O[C@H](CO)[C@@H](O)[C@H](O)[C@H]2O)=C[C@@H]2C1=CC[C@@H]1[C@@]2(C)C(=O)C[C@]2(C)[C@@H]3[C@@H](C[C@@]12C)O[C@H](C(C)(C)O)CC(=O)[C@]3(C)O	> 10	> 10	> 10	> 10	> 10	inactive	–	2.81
CC1(C)C(=O)C(O)=C[C@@H]2C1=CC[C@@H]1[C@@]2(C)C(=O)C[C@]2(C)[C@@H]([C@@](C)(O)C(=O)C[C@H](O)C(C)(C)O)[C@H](O)C[C@@]12C	> 10	> 10	> 10	> 10	> 10	–	> 10	–
CC(C)(O)/C=C/C(=O)[C@](C)(O)[C@H]1[C@H](O)C[C@@]2(C)[C@@H]3CC=C4[C@@H](C=C(O[C@@H]5O[C@H](CO)[C@@H](O)[C@H](O)[C@H]5O)C(=O)C4(C)C)[C@]3(C)C(=O)C[C@]12C	> 10	> 10	> 10	> 10	> 10	inactive	–	–

Reference: ChEMBL document CHEMBL1921699, “Cucurbitane glucosides from the root of Machilus yaoshansis” (J Nat Prod, 2011)
